A selection: hits, their analogues and other compounds. The true share with any hit is near 3.3%.
STAT3 act – STAT3 signaling activation; actives 0.91% (n = 190,000); activation (% of control), % at 5.6 µM; U3A cells, IL-6 STAT3-luciferase reporter, luminescence; 100% = signal with IL-6 EC80 alone;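 active means activation above the screen-wide mean of compound activation plus 3 SD, cut at about 130% in these data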;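 further: 0% = background luminescence of wells with medium and substrate only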
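Test system: STAT3-luciferase reporter U3A cells; Detection: reporter luminescence signal; Times: 1 h compound pre-exposure, 6 h IL-6 stimulation, 37 °C; Benchmarks: IL-6-only high control; Also added: IL-6 stimulus at 33 ng/mL final.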
ABCB6 inh 2 – inhibitors of human ABC transporter ABCB6 | actives 0.19% (n = 360,000) | K562-ABCB6 porphyrin accumulation, flow cytometry, 1 h; hits give low values | fluorescence ratio to DMSO, % at 10 µM | AID 602162 | Q9NP58;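 active means fluorescence ratio to DMSO below 75%, the collection mean minus 3 SD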;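 further: signal is porphyrin accumulated inside mitochondria; 100% equals median channel fluorescence of DMSO control wells; lower ratio means ABCB6 inhibition with less porphyrin fluorescence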
AHR activator – activates the human aryl hydrocarbon receptor; P35869; AHR-responsive luciferase reporter cells, luminescence; activation, % at 5 µM; actives 2.5% (n = 320,000); in the data active means activation above about 47%;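 further: 0% = vehicle wells and 100% = reference agonist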
GAA850 FXN act – activators of GAA850 frataxin (FXN) promoter. activation, % at 6 µM. HEK293 lucGAA850 FXN promoter luciferase reporter, 24 h; percent of 10 µM SAHA response. actives 0.56% (n = 360,000);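 active means activation above the average of all compounds screened plus 3 SD, cutoff fixed separately per campaign, cut at about 7.5% in these data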;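 further: 0% = DMSO wells and 100% = 10 µM SAHA wells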
ABCB6 inh CP1 – human ABCB6 transporter inhibition. shares compounds with ABCB6 inh 2. K562-ABCB6 porphyrin accumulation, flow cytometry, 1 h; hits give low values. AID 602430. ratio response (% of DMSO), % at 10 µM. 700 tested, under 10 active;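 active means repeat-averaged ratio response below 75% of DMSO, the collection mean minus 3 SD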;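 further: median porphyrin fluorescence at 575 nm with 488 nm excitation from mitochondria; lower ratio means less porphyrin signal so ABCB6 inhibition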
Active calls of the source: *; x = no result shown.

SMILES	STAT3 act	ABCB6 inh 2	AHR activator	GAA850 FXN act	ABCB6 inh CP1
CC(O)CC(=O)NOCc1ccccc1 (stereo not drawn)	x	103	x	0	x
O=c1c2ccccc2c(-c2ccccc2)nn1-c1cc(Cl)ccc1[N+](=O)[O-]	103	73*	3	0	100
COc1cc2c(cc1OC)C(c1ccc(Br)cc1)CC(=O)N2 (stereo not drawn)	x	94	x	3	x
O=C(Nc1cccc(Cl)c1)NC1CCN(C2CCCCC2)C1 (stereo not drawn)	x	47*	1	1	100
CCOC(=O)c1cc([N+](=O)[O-])cc([N+](=O)[O-])c1Sc1ncnc2nc[nH]c12	x	110	x	1	x
CC(=O)Oc1cccc(/C=C2\Sc3ccccc3C2=O)c1	x	72*	13	2	96
CCN(CC(=O)NCc1cccs1)C(=O)c1cccc(S(=O)(=O)NCc2ccccc2)c1	x	95	1	-1	x
NC(=S)NN=C1CSSC1	x	97	x	-1	x
C#CC(=O)N(c1cccc(OC)c1)C(C(=O)NC1CCCC1)c1cccs1 (stereo not drawn)	14	101	-16	-17	x
COc1ccc(N(CC(=O)NC(C)C)S(=O)(=O)c2ccc(NC(C)=O)cc2)cc1	103	69*	0	3	98
CCOC(=O)N1CCN(S(=O)(=O)c2ccc(C(=O)NNc3nc4c(C)cccc4s3)cc2)CC1	120	105	20	-4	x
CCN1CCN(C(=O)c2ccc3c(=O)n(Cc4ccccc4OC)c(=S)[nH]c3c2)CC1	107	69*	1	0	102
COc1ccc([C@@H]2Sc3cc(OC)ccc3N(CCN(C(C)C)C(C)C)C(=O)[C@H]2OC(C)=O)cc1	110	51*	-1	-4	101
O=C(Nc1cccc(Cl)c1)c1cc2c(=O)n3ccccc3nc2s1	x	93	-7	1	104
Cn1c(=O)c2ncn(CC(=O)NCCOCc3ccccc3Cl)c2n(C)c1=O	101	66*	14	2	100
C/C(=N\NC(=O)c1sccc1C)c1cccnc1	x	101	x	3	x
O=C(Nc1ccc2c(c1)oc1ccccc12)c1ccc2c(c1)OCO2	99	101	-5	3	x
O=C(COC(=O)CCCC1=NS(=O)(=O)c2ccccc2N1)Nc1ccccc1	x	98	1	0	99
CC1CCCCN1C(=O)COC(=O)c1cc([N+](=O)[O-])ccc1N1CCOCC1 (stereo not drawn)	x	101	2	0	x
COC(=O)C1CCN(S(=O)(=O)c2c[nH]c(=O)[nH]c2=O)CC1	x	94	x	1	99
O=C(Nc1nnc(-c2ccccc2)o1)c1cc(Cl)sc1Cl	93	69*	1	-2	98
Cc1cc(NC(=O)c2cccc(S(=O)(=O)N3CCCCCC3)c2)no1	91	70*	1	2	99
COc1cccc(/C=N/NC(=S)NCCc2ccccc2)c1OC	x	99	x	1	x
O=C(O)c1ccc(NS(=O)(=O)c2ccc(Cl)cc2)cc1	102	101	-1	1	x
O=C(O)c1cnn(-c2nc(-c3cccc(F)c3)cs2)c1C(F)(F)F	104	103	10	1	x
SMILES	STAT3 act	ABCB6 inh 2	AHR activator	GAA850 FXN act	ABCB6 inh CP1
O=c1c(-c2ccccc2)c(O)cc(-c2ccncc2)n1-c1ccc(Cl)cc1	104	64*	0	0	102
CCCCCCCCCCC(C(=O)O)C1(C(=O)O)CCC(=O)O1 (stereo not drawn)	x	110	x	1	x
CCN(CC)S(=O)(=O)c1cccc(-n2c(O)c(C=Nc3ccccc3C(=O)O)c3ccccc3c2=O)c1	x	74*	3	-11	83
CCOC(=O)c1[nH]c(C(=O)O)c(CCN(CC)CC)c1C	102	98	-5	1	x
CN(C(=O)COC(=O)CN1C(=O)C2CC=CCC2C1=O)c1ccccc1 (stereo not drawn)	x	97	3	-1	x
O=C(Nc1ccc2c(c1)OCCO2)c1ccc(Br)c(S(=O)(=O)N2CCOCC2)c1	71	86	x	-10	x
O=C(Nc1ccc2c(c1)OCO2)C(c1ccccc1)N1CCN(C(=O)c2ccco2)CC1 (stereo not drawn)	104	90	10	0	x
CC(C)(C)OC(=O)NC(Cc1ccccc1)C(=O)NCCCC(=O)O (stereo not drawn)	x	103	3	0	x
COc1ccc(-c2cn(-c3ccccc3)c(=S)[nH]2)cc1OC	x	100	43	2	x
COC(CNC(=O)C(=O)Nc1cc2c3c(c1)CCN3C(=O)CC2)OC	x	93	-1	1	x
CCn1c2ccccc2c2cc(NC(=O)COC(=O)c3ccccc3O)ccc21	91	100	34	-1	x
CC(=O)CN1C(=O)NC(c2ccccc2)(c2ccccc2)C1=O	x	46*	0	1	104
CCN1CCN(C(=O)CCc2nnc3ccc(N4CCC5(CC4)OCCO5)nn23)CC1	x	95	-1	2	102
Cc1cc(C)nc(Nc2nc(C(N)c3ccccc3)cs2)n1 (stereo not drawn)	x	103	x	-3	x
O=C1c2ccccc2[C@@H]2C[C@@H](O)[C@H](Nc3ccccc3-c3ccccc3)CCN12	x	98	x	-1	x
CCCCCN(C(=O)CCC(=O)OCC(=O)NCCc1ccccc1)c1c(N)n(CCCC)c(=O)[nH]c1=O	x	93	x	2	99
Cc1ccc(-c2cc(C(F)(F)F)c(C#N)c(SCCC#N)n2)o1	109	71*	8	3	103
COc1cc(C)c(CN2CCN(c3ncccn3)CC2)cc1C	x	16*	-1	2	97
O=C(NCc1ccc2c(c1)OCO2)c1ccc(Cl)c(S(=O)(=O)N2CCOCC2)c1	96	53*	3	-2	101
O=C(CSc1nnc2c(Cl)cc(C(F)(F)F)cn12)N(Cc1ccccc1)Cc1ccccc1	109	74*	0	0	97
Cn1nnnc1SCC(=O)Nc1nc2c(F)c(F)c(F)cc2s1	x	96	8	1	x
O=S(=O)(c1ccc2nc(-c3ccccc3)[nH]c2c1)N1CCN(c2cccc(Cl)c2)CC1	111	58*	15	-1	101
CC(C)(C)OC(=O)N(CCc1ccccc1)Cc1ccccc1OCc1cccc(NC(=O)/C=C/c2ccccc2)c1	x	96	x	-2	x
CC(Oc1ccccc1)C(=O)Nc1ccc(NC(=O)c2ccccc2)cc1 (stereo not drawn)	x	101	2	1	x

Compound activity (PubChem)
